{
  "source": "ChEMBL document CHEMBL1629563",
  "about": "“Pharmacokinetic and safety evaluation of BILR 355, a second-generation nonnucleoside reverse transcriptase inhibitor, in healthy volunteers” (Antimicrob Agents Chemother, 2008)",
  "key": {"Homo sapiens [1]": {"tested_on": "Homo sapiens", "test": "Toxicity in healthy human assessed as occurrence of migraine at 5 mg, po administered as single dose relative to control", "assay_type": "organism-based", "conditions": "in vivo"}, "[2]": {"test": "Apparent volume of distribution at steady state in healthy human at 37.5 mg, po administered as single dose coadministered with 100 mg of ritonavir", "assay_type": "ADME, organism-based", "conditions": "in vivo, read-out: Vss/F", "summary_of_the_method": "(§1)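 Healthy male volunteers, fasted overnight, got one oral dose of BILR 355 in PEG solution with 200 ml water. Ritonavir 100 mg was given 10 h before and again with the dose. Plasma was sampled (EDTA) from predose to 144 h and assayed by validated LC-MS/MS. Cmax and Vz/F came from noncompartmental analysis. Vss/F = CL/F·(MRTp.o. − 1/Ka), with Ka from compartmental modelling.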"}, "Homo sapiens [3]": {"tested_on": "Homo sapiens", "test": "Toxicity in healthy human assessed as occurrence of palpitations at 25 mg, po administered as single dose relative to control", "assay_type": "organism-based", "conditions": "in vivo"}, "[4]": {"test": "AUC (0 to infinity) in healthy human at 50 mg, po administered as single dose", "assay_type": "ADME, organism-based", "parameters": "dose 50 mg, time infinity, route oral", "conditions": "plasma", "summary_of_the_method": "(§2)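 Healthy male volunteers, six active plus two placebo per dose group, single oral dose in PEG solution with 200 ml water after overnight fast; breakfast 60 to 90 min post-dose. EDTA plasma sampled predose to 144 h. Assayed by validated LC-MS/MS after protein precipitation. Noncompartmental analysis, AUC by linear up/log down trapezoidal rule; Vss = CL/F·(MRTp.o. − 1/Ka).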"}, "Homo sapiens [5]": {"tested_on": "Homo sapiens", "test": "Toxicity in healthy human assessed as occurrence of vomiting at 50 mg, po administered as single dose relative to control", "assay_type": "organism-based", "conditions": "in vivo"}, "Homo sapiens [6]": {"tested_on": "Homo sapiens", "test": "Toxicity in healthy human assessed as occurrence of constipation at 5 mg, po administered as single dose relative to control", "assay_type": "organism-based", "conditions": "in vivo"}, "Homo sapiens [7]": {"tested_on": "Homo sapiens", "test": "Toxicity in healthy human assessed as occurrence of nausea at 100 mg, po administered as single dose relative to control", "assay_type": "organism-based", "conditions": "in vivo"}, "[8]": {"test": "AUC (0 to infinity) in healthy human at 50 mg, po administered as single dose coadministered with 100 mg of ritonavir", "assay_type": "ADME, organism-based", "parameters": "dose 50 mg, time infinity, route oral", "conditions": "plasma", "summary_of_the_method": "(§3)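 Healthy male volunteers, fasted. Ritonavir 100 mg given 10 h before and again together with single oral BILR 355 in PEG solution. EDTA plasma sampled predose to 144 h. LC-MS/MS assay after protein precipitation. Noncompartmental analysis, AUC by linear up/log down trapezoidal rule; Vss = CL/F·(MRTp.o. − 1/Ka).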"}, "Homo sapiens [9]": {"tested_on": "Homo sapiens", "test": "Toxicity in healthy human assessed as occurrence of increase in alanine aminotransferase level at 100 mg, po administered as single dose relative to control", "assay_type": "organism-based", "conditions": "in vivo"}, "Homo sapiens [10]": {"tested_on": "Homo sapiens", "test": "AUC (0 to infinity) in healthy human at 75 mg, po administered as single dose", "assay_type": "ADME, organism-based, Plasma", "parameters": "dose 75 mg, route oral, time infinity", "conditions": "in vivo", "summary_of_the_method": "as §2"}, "[11]": {"test": "Renal clearance in healthy human at 5 mg, po administered as single dose coadministered with 100 mg of ritonavir by high-pressure liquid chromatography-tandem mass spectrometry/mass spectrometry method", "assay_type": "ADME, organism-based, Kidney", "conditions": "in vivo, read-out: CL_renal (converted)"}, "Homo sapiens [12]": {"tested_on": "Homo sapiens", "test": "Apparent oral clearance in healthy human at 75 mg, po administered as single dose", "assay_type": "ADME, organism-based", "conditions": "in vivo", "summary_of_the_method": "as §2"}, "Homo sapiens [13]": {"tested_on": "Homo sapiens", "test": "Toxicity in healthy human assessed as occurrence of maculopapular rash at 5 mg, po administered as single dose relative to control", "assay_type": "organism-based", "conditions": "in vivo"}, "Homo sapiens [14]": {"tested_on": "Homo sapiens", "test": "Ratio of AUC (0 to infinity) in human at 25 mg, po in presence of 100 mg of ritonavir to AUC (0 to infinity) in human at 25 mg, po", "assay_type": "ADME, organism-based", "conditions": "in vivo"}, "[15]": {"test": "Apparent volume of distribution at steady state in healthy human at 25 mg, po administered as single dose coadministered with 100 mg of ritonavir", "assay_type": "ADME, organism-based", "conditions": "in vivo, read-out: Vss/F", "summary_of_the_method": "as §1"}, "[16]": {"test": "Apparent oral clearance in healthy human at 5 mg, po administered as single dose coadministered with 100 mg of ritonavir", "assay_type": "ADME, organism-based", "conditions": "in vivo", "summary_of_the_method": "as §3"}, "Homo sapiens [17]": {"tested_on": "Homo sapiens", "test": "Toxicity in healthy human assessed as occurrence of frequent bowel movements at 1 mg, po administered as single dose relative to control", "assay_type": "organism-based", "conditions": "in vivo"}, "[18]": {"test": "Apparent volume of distribution at steady state in high fat fed healthy human at 50 mg, po administered as single dose coadministered with 100 mg of ritonavir", "assay_type": "ADME, organism-based", "conditions": "in vivo, read-out: Vss/F", "summary_of_the_method": "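Fed cohort: healthy males ate an FDA-recipe high-fat breakfast (about 150/250/500-600 cal from protein/carbohydrate/fat) 30 min before a 50 mg oral dose of BILR 355 in PEG solution. Ritonavir 100 mg was given 10 h before and with the dose. Plasma was sampled over 144 h and assayed by LC-MS/MS. Noncompartmental analysis gave Cmax and Vz/F. Vss/F = CL/F·(MRTp.o. − 1/Ka).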"}, "Homo sapiens [19]": {"tested_on": "Homo sapiens", "test": "Toxicity in healthy human assessed as occurrence of aphthous stomatitis at 62.5 mg, po administered as single dose coadministered with 100 mg of ritonavir", "assay_type": "organism-based", "conditions": "in vivo"}, "Homo sapiens [20]": {"tested_on": "Homo sapiens", "test": "Toxicity in healthy human assessed as occurrence of constipation at 25 mg, po administered as single dose relative to control", "assay_type": "organism-based", "conditions": "in vivo"}, "Homo sapiens [21]": {"tested_on": "Homo sapiens", "test": "Toxicity in healthy human assessed as occurrence of maculopapular rash at 25 mg, po administered as single dose coadministered with 100 mg of ritonavir", "assay_type": "organism-based", "conditions": "in vivo"}, "Homo sapiens [22]": {"tested_on": "Homo sapiens", "test": "Toxicity in healthy human assessed as occurrence of fatigue at 50 mg, po administered as single dose coadministered with 100 mg of ritonavir", "assay_type": "organism-based", "conditions": "in vivo"}, "Homo sapiens [23]": {"tested_on": "Homo sapiens", "test": "Toxicity in healthy human assessed as occurrence of abdominal pain at 1 mg, po administered as single dose relative to control", "assay_type": "organism-based, Abdomen", "conditions": "in vivo"}, "Homo sapiens [24]": {"tested_on": "Homo sapiens", "test": "Toxicity in healthy human assessed as occurrence of fatigue at 25 mg, po administered as single dose relative to control", "assay_type": "organism-based", "conditions": "in vivo"}, "[25]": {"test": "Renal clearance in healthy human at 25 mg, po administered as single dose by high-pressure liquid chromatography-tandem mass spectrometry/mass spectrometry method", "assay_type": "ADME, organism-based, Kidney", "conditions": "in vivo, read-out: CL_renal (converted)"}, "Homo sapiens [26]": {"tested_on": "Homo sapiens", "test": "Toxicity in healthy human assessed as occurrence of aphthous stomatitis at 50 mg, po administered as single dose coadministered with 100 mg of ritonavir", "assay_type": "organism-based", "conditions": "in vivo"}, "Homo sapiens [27]": {"tested_on": "Homo sapiens", "test": "Toxicity in healthy human assessed as occurrence of nausea at 75 mg, po administered as single dose relative to control", "assay_type": "organism-based", "conditions": "in vivo"}, "[28]": {"test": "Mean residence time in healthy human at 5 mg, po administered as single dose", "assay_type": "ADME, organism-based", "conditions": "in vivo"}, "[29]": {"test": "AUC (0 to infinity) in healthy human at 5 mg, po administered as single dose coadministered with 100 mg of ritonavir", "assay_type": "ADME, organism-based", "parameters": "dose 5 mg, time infinity, route oral", "conditions": "plasma", "summary_of_the_method": "as §3"}, "Homo sapiens [30]": {"tested_on": "Homo sapiens", "test": "Toxicity in healthy human assessed as occurrence of diarrhea at 50 mg, po administered as single dose coadministered with 100 mg of ritonavir", "assay_type": "organism-based", "conditions": "in vivo"}, "Homo sapiens [31]": {"tested_on": "Homo sapiens", "test": "Toxicity in healthy human assessed as occurrence of nausea at 50 mg, po administered as single dose relative to control", "assay_type": "organism-based", "conditions": "in vivo"}, "[32]": {"test": "Drug excretion in healthy human urine assessed as unchanged drug at 37.5 mg, po administered as single dose coadministered with 100 mg of ritonavir by high-pressure liquid chromatography-tandem mass spectrometry/mass spectrometry method", "assay_type": "ADME, organism-based", "conditions": "read-out: Drug uptake", "summary_of_the_method": "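Ritonavir 100 mg was given 10 h before and with one oral dose of BILR 355 in PEG solution. Urine was collected by weight as predose blank, then 0-6, 6-24 and 24-72 h, stored at −20°C and assayed by LC-MS/MS. fe = unchanged drug excreted (Ae) as a percentage of dose. Line 50: high-fat breakfast 30 min before dosing.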"}, "[33]": {"test": "AUC (0 to last) in healthy human at 75 mg, po administered as single dose coadministered with 100 mg of ritonavir", "assay_type": "ADME, organism-based", "parameters": "dose 75 mg, route oral, time 0 - last", "conditions": "plasma", "summary_of_the_method": "as §3"}},
  "data": [
    {"smiles": "CCN1c2ncc(CCOc3cc[n+]([O-])c4ccccc34)cc2C(=O)N(C)c2cccnc21", "note": "[BILR 355]", "values": [
      {"measurement": "Activity", "setting": "Homo sapiens [1]", "value": 0, "unit": "%"},
      {"measurement": "Vd/F", "setting": "[2]", "value": 105, "unit": "L"},
      {"measurement": "Activity", "setting": "Homo sapiens [3]", "value": 0, "unit": "%"},
      {"measurement": "AUC(0-inf)", "setting": "[4]", "value": 419, "unit": "ng·h/mL"},
      {"measurement": "Activity", "setting": "Homo sapiens [5]", "value": 0, "unit": "%"},
      {"measurement": "Activity", "setting": "Homo sapiens [6]", "value": 0, "unit": "%"},
      {"measurement": "Activity", "setting": "Homo sapiens [7]", "value": 0, "unit": "%"},
      {"measurement": "AUC(0-inf)", "setting": "[8]", "value": 6800, "unit": "ng·h/mL"},
      {"measurement": "Activity", "setting": "Homo sapiens [9]", "value": 0, "unit": "%"},
      {"measurement": "AUC", "setting": "Homo sapiens [10]", "value": 779, "unit": "ng·h/mL"},
      {"measurement": "CL renal", "setting": "[11]", "value": 6.03, "unit": "mL/min"},
      {"measurement": "CL/F", "setting": "Homo sapiens [12]", "value": 272, "unit": "L/h"},
      {"measurement": "Activity", "setting": "Homo sapiens [13]", "value": 0, "unit": "%"},
      {"measurement": "Ratio", "setting": "Homo sapiens [14]", "value": 31.1},
      {"measurement": "Vd/F", "setting": "[15]", "value": 102, "unit": "L"},
      {"measurement": "CL/F", "setting": "[16]", "value": 122, "unit": "mL/min"},
      {"measurement": "Activity", "setting": "Homo sapiens [17]", "value": 0, "unit": "%"},
      {"measurement": "Vd/F", "setting": "[18]", "value": 81.4, "unit": "L"},
      {"measurement": "Activity", "setting": "Homo sapiens [19]", "value": 0, "unit": "%"},
      {"measurement": "Activity", "setting": "Homo sapiens [20]", "value": 16.7, "unit": "%"},
      {"measurement": "Activity", "setting": "Homo sapiens [21]", "value": 16.7, "unit": "%"},
      {"measurement": "Activity", "setting": "Homo sapiens [22]", "value": 0, "unit": "%"},
      {"measurement": "Activity", "setting": "Homo sapiens [23]", "value": 0, "unit": "%"},
      {"measurement": "Activity", "setting": "Homo sapiens [24]", "value": 0, "unit": "%"},
      {"measurement": "CL renal", "setting": "[25]", "value": 11.5, "unit": "mL/min"},
      {"measurement": "Activity", "setting": "Homo sapiens [26]", "value": 0, "unit": "%"},
      {"measurement": "Activity", "setting": "Homo sapiens [27]", "value": 0, "unit": "%"},
      {"measurement": "MRT", "setting": "[28]", "value": 7.74, "unit": "h"},
      {"measurement": "AUC(0-inf)", "setting": "[29]", "value": 707, "unit": "ng·h/mL"},
      {"measurement": "Activity", "setting": "Homo sapiens [30]", "value": 0, "unit": "%"},
      {"measurement": "Activity", "setting": "Homo sapiens [31]", "value": 0, "unit": "%"},
      {"measurement": "dose excreted", "setting": "[32]", "value": 4.58, "unit": "%"},
      {"measurement": "AUC(0-t)", "setting": "[33]", "value": 12100, "unit": "ng·h/mL"}
    ]}
  ]
}
